According to ChEMBL document CHEMBL1136777, “Synthesis, anticancer activity, and inhibition of tubulin polymerization by conformationally restricted analogues of lavendustin A” (J Med Chem, 2003):

Assays:
SF-539 = assay: Antiproliferative activity against human CNS SF-539 cell line; format: functional
Summary of the method: (§1)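 Adherent lines grown in RPMI 1640 with 5% fetal bovine serum and 2 mM L-glutamine, plated at 5000–40 000 cells/well and preincubated 24 h. Five drug concentrations were added for 48 h at 37 °C. Cells were fixed with cold TCA (10% final), stained with sulforhodamine B, and read at 515 nm. GI50 is the concentration giving 50% reduction in net protein increase relative to time-zero wells.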

HCT-116 = assay: Antiproliferative activity against human colon HCT116 cell line; format: functional; summary of the method: as §1
CCRF-CEM = assay: Antiproliferative activity against human leukemia CCRF-CEM cell line; format: functional
Summary of the method: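 Suspension leukemia line grown in RPMI 1640 with 5% fetal bovine serum and 2 mM L-glutamine and preincubated 24 h. Drug was given at five concentrations for 48 h at 37 °C. Settled cells were fixed with 80% TCA (16% final), stained with sulforhodamine B, and read at 515 nm. GI50 was set at 50% reduction in net protein increase versus time-zero wells.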

HOP-62 = assay: Antiproliferative activity against human lung HOP-62 cell line; format: functional; summary of the method: as §1
UACC-62 = assay: Antiproliferative activity against human melanoma UACC-62 cell line; format: functional; summary of the method: as §1
SN12C = assay: Antiproliferative activity against human renal SN12C cell line; format: functional; summary of the method: as §1
DU-145 = assay: Antiproliferative activity against human prostate DU-145 cell line; format: functional; summary of the method: as §1
[1] = Mean graph midpoint for growth inhibition of all human cancer cells was determined; format: functional, Cancer cell lines; set-up: unit: µM
Summary of the method: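 Average of GI50 values over about 55 cell lines from the 48-h sulforhodamine B growth assay. Test range was 10^-4 to 10^-8 M, and values beyond it were set to those limits. Compounds with a first MGM of 10 μM or less were tested a second time and a standard deviation was calculated.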

Tubulin = Tubulin (Bos taurus, UniProt Q6B856+Q862F3); assay: Inhibition of tubulin polymerization was determined at 1.2 mg/mL concentration; format: functional
OVCAR-3 = assay: Antiproliferative activity against human ovarian OVCAR-3 cell line; format: functional; summary of the method: as §1
[2] = tested on: MDA-MB-435 (Homo sapiens); assay: Antiproliferative activity against human breast MDA-MB-435 cell line

Tubulin, sequence (Q6B856 whole entry): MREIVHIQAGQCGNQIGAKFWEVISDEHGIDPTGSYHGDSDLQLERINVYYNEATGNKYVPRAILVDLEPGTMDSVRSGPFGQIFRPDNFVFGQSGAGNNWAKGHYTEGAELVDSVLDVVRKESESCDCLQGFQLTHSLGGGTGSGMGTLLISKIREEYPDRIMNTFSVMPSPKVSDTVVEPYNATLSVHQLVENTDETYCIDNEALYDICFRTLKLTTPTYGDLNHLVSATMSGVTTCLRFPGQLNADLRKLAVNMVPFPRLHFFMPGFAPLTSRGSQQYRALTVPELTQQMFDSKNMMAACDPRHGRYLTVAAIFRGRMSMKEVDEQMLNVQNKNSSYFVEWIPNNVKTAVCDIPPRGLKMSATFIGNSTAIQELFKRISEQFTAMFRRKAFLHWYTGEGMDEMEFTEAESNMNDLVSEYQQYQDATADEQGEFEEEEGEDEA
Tubulin, sequence (Q862F3 whole entry): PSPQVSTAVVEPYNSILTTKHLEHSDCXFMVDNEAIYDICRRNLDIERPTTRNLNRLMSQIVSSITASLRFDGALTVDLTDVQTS

Row | SMILES | GI50 (SF-539) [µM] | GI50 (HCT-116) [µM] | GI50 (CCRF-CEM) [µM] | GI50 (HOP-62) [µM] | GI50 (UACC-62) [µM] | GI50 (SN12C) [µM] | GI50 (DU-145) [µM] | MGM [1] | IC50 (Tubulin) [µM] | GI50 (OVCAR-3) [µM] | GI50 [2] [µM]
1 | O=C(NCCc1ccc(F)cc1)c1cc(/C=C\c2cc(O)ccc2O)ccc1O | 3.8 | 3.8 | 1.3 | 6.3 | 2.3 | 4 | 15.2 | 3.5 | 4.2 | 2.1 | 12.9
2 | COC(=O)c1cc(/C=C\c2cc(OC)ccc2OC)ccc1OC | 10.6 | 20.1 | – | 32.9 | 14.8 | 30.2 | 18.1 | 15.5 | > 40 | 4.9 | 10.9
3 | O=C(NCCc1ccccc1)c1cc(CCc2cc(O)ccc2O)ccc1O | – | 12.5 | – | 13.9 | 11 | 49.8 | 14.5 | 6.4 | 5.5 | 4.4 | 3.9
4 | COC(=O)c1cc(C#Cc2cc(OC)ccc2OC)ccc1OC | 81.1 | 37.7 | 36.8 | – | 29.3 | 37.9 | 43.6 | 30.9 | > 40 | 13.6 | > 100
5 | CCCCCCNC(=O)c1cc(/C=C/c2cc(O)ccc2O)ccc1O | – | – | – | – | – | – | – | – | 5 | – | –
6 | O=C(NCCc1ccc(F)cc1)c1cc(CCc2cc(O)ccc2O)ccc1O | 1.8 | 1 | 0.4 | 2.6 | 2.8 | 2.1 | 8 | 2.8 | 9.7 | 1 | 2.3
7 | O=C(NCCc1ccccc1)c1cc(/C=C/c2cc(O)ccc2O)ccc1O | 2.4 | 1.8 | 2.1 | 9.3 | 2 | 5.1 | 10.1 | 3.8 | 4 | 2.9 | 4
8 | O=C(NCCc1ccc(F)cc1)c1cc(/C=C/c2cc(O)ccc2O)ccc1O | 2.2 | 1.9 | 1.8 | 8.8 | 2.1 | 5.6 | 11 | 3.5 | 2.9 | 2.7 | 3.8
9 | COc1ccc(OC)c(CC(=O)c2ccc(O)c(C(=O)NCCc3ccc(F)cc3)c2)c1 | – | 4 | 2.4 | 1.5 | 4 | 4.3 | 1.7 | 3.6 | 1.4 | 1.4 | 0.6
10 | COc1ccc(OC)c(CCc2ccc(O)c(C(=O)NCCc3ccc(F)cc3)c2)c1 | 3.2 | 5.3 | 3.2 | 15 | 6.6 | 15.8 | 4.2 | 6.9 | 1.4 | 3.2 | 0.5
11 | CCCCCCNC(=O)c1cc(C#Cc2cc(OC)ccc2OC)ccc1OC | > 100 | 6.9 | 7.9 | 11.8 | 56.8 | > 100 | > 100 | 31.6 | > 40 | > 100 | > 100
12 | O=C(NCCc1ccc(F)cc1)c1cc(NCc2cc(O)ccc2O)ccc1O | 9.2 | 9.2 | 0.29 | 12 | 7.8 | 7.7 | 18 | 0.35 | 6.4 | 11 | 13
13 | O=C(NCCc1ccccc1)c1cc(/C=C\c2cc(O)ccc2O)ccc1O | 1.6 | 3.5 | 0.2 | 3 | 2.1 | 6.8 | 1.8 | 1.4 | 5.4 | 1 | 1.7
14 | COc1ccc(OC)c(C#Cc2ccc(OC)c(C(=O)NCCc3ccc(F)cc3)c2)c1 | – | 4.7 | 4.7 | 4.9 | 6 | > 100 | > 100 | 11.5 | > 40 | – | 1.2
15 | COc1ccc(OC)c(C#Cc2ccc(OC)c(C(=O)O)c2)c1 | 38.5 | 32.3 | 55 | 25.6 | 22.6 | 38.2 | 26.9 | 18.6 | > 40 | 24.4 | 8.8
16 | O=C(NCCc1ccccc1)c1cc(C#Cc2cc(O)ccc2O)ccc1O | 9.6 | 10.5 | 0.3 | 10.3 | 1.9 | 5.7 | 12.7 | 3.8 | 3.7 | 2.8 | 2.9
17 | CCCCCCNC(=O)c1cc(CCc2cc(O)ccc2O)ccc1O | 2.2 | 3.6 | 5.1 | 7.4 | 3.3 | 2.2 | 7.4 | 4.4 | 6.2 | 2.4 | 3.2
18 | COc1ccc(OC)c(/C=C\c2ccc(OC)c(C(=O)NCCc3ccc(F)cc3)c2)c1 | 5.9 | 3.8 | 3.4 | 8.1 | 3.5 | 6.4 | > 100 | 4.5 | > 40 | 4.2 | 2.1
19 | CCCCCCNC(=O)c1cc(/C=C\c2cc(OC)ccc2OC)ccc1OC | 23.6 | 21.1 | 24.7 | 31.9 | 25 | 63.1 | 45.6 | 16.6 | > 40 | 16.1 | 10.3
20 | COc1ccc(OC)c(/C=C\c2ccc(OC)c(C(=O)NCCc3ccccc3)c2)c1 | > 100 | 47.3 | 12.3 | > 100 | 16.4 | > 100 | > 100 | 38.9 | > 40 | 5 | 3
21 | COc1ccc(OC)c(C#Cc2ccc(OC)c(C(=O)NCCc3ccccc3)c2)c1 | > 100 | 12 | – | > 100 | 24.4 | > 100 | > 100 | 40.7 | > 40 | 6.7 | 2.5
22 | CCCCCCNC(=O)c1cc(/C=C\c2cc(O)ccc2O)ccc1O | 3.3 | 3.9 | 1.2 | 8.3 | 5.8 | 11.6 | 10.5 | 4.1 | 4.2 | 1.7 | 4.5
